Measurements collected from several papers.
Each line is one published result; the experiments were not run side by side.
Target: Myosin light chain kinase 2, skeletal/cardiac muscle (MYLK2, Homo sapiens, UniProt Q9H1R3)

| Structure (SMILES) | test | conditions | endpoint | result |
| --- | --- | --- | --- | --- |
| Nc1ncnc2occ(-c3ccc(NC(=O)Nc4cc(C(F)(F)F)ccc4F)cc3)c12 | enzyme activity, inhibitor | 20 µM | remaining activity | 1.4% |
| O=C1c2ccccc2-c2n[nH]c3cccc1c23 | enzyme activity, inhibitor | 0.5 µM | activity vs control | 22.2% |
| Cn1nc(C(F)(F)F)cc1-c1cnc(N2CCc3cc(S(=O)(=O)Nc4c(F)cc(Cl)cc4F)cc(N4CCCC4=O)c32)nc1 | cell-free assay, competition with immobilised ligand | 1 µM | remaining binding | 100% |
| C=CC(=O)Nc1cc(Nc2nccc(Nc3cc(Cl)c(F)cc3C(C)(C)O)n2)c(OC)cc1N1CC[C@@H](N(C)C)C1 | enzyme activity, inhibitor | 1 µM | inhibition | -9% |
| CCCOc1ccc(OC)c(F)c1C(=O)c1ccc(C(=O)N[C@@H]2CNC[C@H]2NC(=O)c2ccc3[nH]ncc3c2)cc1 | enzyme activity, inhibitor | 10 µM | remaining activity | 76% |
| Cc1ccc(NC(=O)c2ccc(CN3CCN(C)CC3)cc2)cc1Nc1nc(-c2cccnc2)cs1 | cell-free assay | 0.5 µM | remaining signal | 98.7% |
| C[C@H](c1ccnc(Nc2nc3ccc(-c4cc(N(C)C)ncn4)cc3[nH]2)c1)N1CCN(C(=O)CC(F)(F)F)CC1 | cell-free assay, competition with immobilised ligand | 0.1 µM | remaining binding | 92% |
| COc1cc2ncnc(Nc3ccc(Oc4ccccc4)c(C)c3C)c2cc1OC | enzyme activity, inhibitor | 1 µM | inhibition | -5% |
| CN(C)C(=O)Cn1cc(-c2nc([C@@](C)(c3ccc(-c4cnc(N)nc4)cc3)C3CC3)no2)cn1 | cell-free assay, competition with immobilised ligand | 1 µM | remaining binding | 100% |
| CCN(CC)CCNC(=O)c1c(C)[nH]c(/C=C2\C(=O)Nc3ccc(F)cc32)c1C | enzyme activity, inhibitor | 10 µM | inhibition | 92% |
| CC(C)(C)c1nc2c(s1)c1nc(N)ncc1c1ccc(NS(=O)(=O)c3c(F)cccc3F)c(F)c12 | enzyme activity, inhibitor, radiometric | 1 µM | remaining activity | 113% |
| CNC(=O)c1ccc(Nc2ncc(C(F)(F)F)c(NCc3nccnc3N(C)S(C)(=O)=O)n2)cc1 | cell-free assay, competition with immobilised ligand | 0.1 µM | remaining binding | 63% |
| Clc1ccc(Nc2nnc(Cc3ccncc3)c3ccccc23)cc1 | cell-free assay | 0.5 µM | remaining signal | 103% |
| CCS(=O)(=O)c1cc2cc(C[C@](O)(CC(C)(C)c3ccc(F)cc3C(N)=O)C(F)(F)F)[nH]c2cn1 | cell-free assay, competition with immobilised ligand | 1 µM | remaining binding | 98% |
| COc1cc(Cl)c(C(=O)N[C@@H](CN[C@H]2CC[C@@H](N)CC2)Cc2ccc(C#N)cc2)cc1-c1ccc(CN[C@H](C)c2ccc(C)cc2)o1 | enzyme activity, inhibitor | 1 µM | remaining activity | 99% |
| O=C(Nc1cnn(-c2csc(C(=O)NC3COC3)c2)c1)Nc1c(F)cccc1Cl | enzyme activity, inhibitor | 5 µM | remaining activity | 83.5% |
| CNC(=O)c1cc(Oc2ccc(NC(=O)Nc3ccc(Cl)c(C(F)(F)F)c3)cc2)ccn1 | enzyme activity, inhibitor | 0.3 µM | inhibition | 4% |
| O=C1NC(=O)c2cc(Nc3ccc(F)cc3)c(Nc3ccc(F)cc3)cc21 | cell-free assay | 0.5 µM | remaining signal | 98.7% |
| NS(=O)(=O)c1cc(NC(=O)C2(c3ccccc3Cl)CC2)ccc1Oc1cccc(Cl)c1 | cell-free assay, competition with immobilised ligand | 1 µM | remaining binding | 73% |
